Data from ChEMBL document CHEMBL5247578, “Effective synthesis of benzimidazoles-imidazo[1,2-a]pyrazine conjugates: A comparative study of mono-and bis-benzimidazoles for antitumor activity” (Eur J Med Chem, 2019).

Key:
[1] = system: NCI-H322M; test: Antiproliferative activity against human NCI-H322M cells assessed as cell growth inhibition at 10 uM incubated for 48 hrs by sulforhodamine B assay relative to control; type: functional
Outline: (§1)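 NCI-60 single-dose screen at 10^-5 M. Cells grown in RPMI 1640 with 5% FBS and 2 mM L-glutamine, plated at 5,000–40,000 cells/well, and preincubated 24 h. Drug (DMSO stock) added and incubated 48 h at 37 °C, 5% CO2. Adherent cells fixed with cold TCA, stained with 0.4% SRB in 1% acetic acid, dye solubilized in 10 mM trizma base, A515 read. Percent growth taken against time-zero and untreated control.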

[2] = system: Malme-3M; test: Antiproliferative activity against human Malme-3M cells assessed as cell growth inhibition at 10 uM incubated for 48 hrs by sulforhodamine B assay relative to control; type: functional; outline: as §1
[3] = system: SK-MEL-5; test: Antiproliferative activity against human SK-MEL-5 cells assessed as cell growth inhibition at 10 uM incubated for 48 hrs by sulforhodamine B assay relative to control; type: functional; outline: as §1
[4] = system: HL-60; test: Antiproliferative activity against human HL-60 cells assessed as cell growth inhibition at 10 uM incubated for 48 hrs by sulforhodamine B assay relative to control; type: functional
Outline: (§2)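 NCI-60 one-dose prescreen at 10^-5 M. Cells grown in RPMI 1640 with 5% FBS and 2 mM glutamine, preincubated 24 h, then exposed 48 h at 37 °C. Adherent lines TCA-fixed, SRB-stained, A515 read. Growth percent relative to time-zero and control; negative values mean cell kill.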

[5] = system: HT-29; test: Antiproliferative activity against human HT-29 cells assessed as cell growth inhibition at 10 uM incubated for 48 hrs by sulforhodamine B assay relative to control; type: functional; outline: as §1
[6] = system: NCI/ADR-RES; test: Antiproliferative activity against human NCI/ADR-RES cells assessed as cell growth inhibition at 10 uM incubated for 48 hrs by sulforhodamine B assay relative to control; type: functional; outline: as §1
[7] = system: K562; test: Antiproliferative activity against human K562 cells assessed as cell growth inhibition at 10 uM incubated for 48 hrs by sulforhodamine B assay relative to control; type: functional; outline: as §1
[8] = system: HOP-62; test: Antiproliferative activity against human HOP-62 cells assessed as cell growth inhibition at 10 uM incubated for 48 hrs by sulforhodamine B assay relative to control; type: functional; outline: as §2
[9] = system: KM12; test: Antiproliferative activity against human KM12 cells assessed as cell growth inhibition at 10 uM incubated for 48 hrs by sulforhodamine B assay relative to control; type: functional; outline: as §1
[10] = system: CCRF-CEM; test: Antiproliferative activity against human CCRF-CEM cells assessed as cell growth inhibition at 10 uM incubated for 48 hrs by sulforhodamine B assay relative to control; type: functional
Outline: (§3)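 Single-dose NCI-60 prescreen at 10^-5 M. Cells in RPMI 1640 with 5% FBS and 2 mM L-glutamine, seeded 5,000–40,000 cells/well with 24 h preincubation, then drug exposure for 48 h at 37 °C under 5% CO2. Growth read by SRB staining of TCA-fixed cells at 515 nm against time-zero and untreated controls. Negative growth values denote cell kill.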

[11] = system: MDA-MB-231; test: Antiproliferative activity against human MDA-MB-231 cells assessed as cell growth inhibition at 10 uM incubated for 48 hrs by sulforhodamine B assay relative to control; type: functional; outline: as §1
[12] = system: BT-549; test: Antiproliferative activity against human BT-549 cells assessed as cell growth inhibition at 10 uM incubated for 48 hrs by sulforhodamine B assay relative to control; type: functional; outline: as §3
[13] = n-Octanol/phosphate buffer partition coefficient, logP of the compound at pH 7.4 incubated for 85 mins by shake-flask method; type: physicochemical
Outline: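 Octanol–water partition by shake-flask: n-octanol with 0.15 M phosphate buffer pH 7.4 at 10:1 volumes. Buffer-phase absorbance read before mixing, then shaken 50 min and centrifuged at 2500 rpm for 35 min. Buffer absorbance read again; P = (Ai−Af)/Af × Vw/Vo.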

[14] = system: T47D; test: Antiproliferative activity against human T47D cells assessed as cell growth inhibition at 10 uM incubated for 48 hrs by sulforhodamine B assay relative to control; type: functional; outline: as §1
[15] = system: RPMI-8226; test: Antiproliferative activity against human RPMI-8226 cells assessed as cell growth inhibition at 10 uM incubated for 48 hrs by sulforhodamine B assay relative to control; type: functional; outline: as §1
[16] = system: MDA-MB-468; test: Antiproliferative activity against human MDA-MB-468 cells assessed as cell growth inhibition at 10 uM incubated for 48 hrs by sulforhodamine B assay relative to control; type: functional; outline: as §1
[17] = system: SF-539; test: Antiproliferative activity against human SF-539 cells assessed as cell growth inhibition at 10 uM incubated for 48 hrs by sulforhodamine B assay relative to control; type: functional; outline: as §1
[18] = system: SF-268; test: Antiproliferative activity against human SF-268 cells assessed as cell growth inhibition at 10 uM incubated for 48 hrs by sulforhodamine B assay relative to control; type: functional; outline: as §1
[19] = system: ACHN; test: Antiproliferative activity against human ACHN cells assessed as cell growth inhibition at 10 uM incubated for 48 hrs by sulforhodamine B assay relative to control; type: functional; outline: as §3
[20] = system: LOX IMVI; test: Antiproliferative activity against human LOX IMVI cells assessed as cell growth inhibition at 10 uM incubated for 48 hrs by sulforhodamine B assay relative to control; type: functional; outline: as §1
[21] = system: Hs-578T; test: Antiproliferative activity against human Hs-578T cells assessed as cell growth inhibition at 10 uM incubated for 48 hrs by sulforhodamine B assay relative to control; type: functional; outline: as §1
[22] = system: SR; test: Antiproliferative activity against human SR cells assessed as cell growth inhibition at 10 uM incubated for 48 hrs by sulforhodamine B assay relative to control; type: functional; outline: as §1
[23] = system: SN12C; test: Antiproliferative activity against human SN12C cells assessed as cell growth inhibition at 10 uM incubated for 48 hrs by sulforhodamine B assay relative to control; type: functional; outline: as §1
[24] = system: U-251; test: Antiproliferative activity against human U-251 cells assessed as cell growth inhibition at 10 uM incubated for 48 hrs by sulforhodamine B assay relative to control; type: functional; outline: as §1
[25] = system: M14; test: Antiproliferative activity against human M14 cells assessed as cell growth inhibition at 10 uM incubated for 48 hrs by sulforhodamine B assay relative to control; type: functional; outline: as §1
[26] = system: HCT-15; test: Antiproliferative activity against human HCT-15 cells assessed as cell growth inhibition at 10 uM incubated for 48 hrs by sulforhodamine B assay relative to control; type: functional; outline: as §2
[27] = system: UACC-62; test: Antiproliferative activity against human UACC-62 cells assessed as cell growth inhibition at 10 uM incubated for 48 hrs by sulforhodamine B assay relative to control; type: functional; outline: as §1
[28] = system: SNB-19; test: Antiproliferative activity against human SNB-19 cells assessed as cell growth inhibition at 10 uM incubated for 48 hrs by sulforhodamine B assay relative to control; type: functional; outline: as §1
[29] = system: HOP-92; test: Antiproliferative activity against human HOP-92 cells assessed as cell growth inhibition at 10 uM incubated for 48 hrs by sulforhodamine B assay relative to control; type: functional; outline: as §2
[30] = system: NCI-H522; test: Antiproliferative activity against human NCI-H522 cells assessed as cell growth inhibition at 10 uM incubated for 48 hrs by sulforhodamine B assay relative to control; type: functional; outline: as §1
[31] = system: UO-31; test: Antiproliferative activity against human UO-31 cells assessed as cell growth inhibition at 10 uM incubated for 48 hrs by sulforhodamine B assay relative to control; type: functional; outline: as §1
[32] = system: NCI-H23; test: Antiproliferative activity against human NCI-H23 cells assessed as cell growth inhibition at 10 uM incubated for 48 hrs by sulforhodamine B assay relative to control; type: functional; outline: as §1
[33] = system: SK-MEL-2; test: Antiproliferative activity against human SK-MEL-2 cells assessed as cell growth inhibition at 10 uM incubated for 48 hrs by sulforhodamine B assay relative to control; type: functional; outline: as §1
[34] = system: OVCAR-8; test: Antiproliferative activity against human OVCAR-8 cells assessed as cell growth inhibition at 10 uM incubated for 48 hrs by sulforhodamine B assay relative to control; type: functional; outline: as §1
[35] = system: PC-3; test: Antiproliferative activity against human PC-3 cells assessed as cell growth inhibition at 10 uM incubated for 48 hrs by sulforhodamine B assay relative to control; type: functional; outline: as §1
[36] = system: MDA-MB-435; test: Antiproliferative activity against human MDA-MB-435 cells assessed as cell growth inhibition at 10 uM incubated for 48 hrs by sulforhodamine B assay relative to control; type: functional; outline: as §1
[37] = system: NCI-H460; test: Antiproliferative activity against human NCI-H460 cells assessed as cell growth inhibition at 10 uM incubated for 48 hrs by sulforhodamine B assay relative to control; type: functional; outline: as §1
[38] = system: MCF7; test: Antiproliferative activity against human MCF7 cells assessed as cell growth inhibition at 10 uM incubated for 48 hrs by sulforhodamine B assay relative to control; type: functional; outline: as §1
[39] = system: MOLT-4; test: Antiproliferative activity against human MOLT-4 cells assessed as cell growth inhibition at 10 uM incubated for 48 hrs by sulforhodamine B assay relative to control; type: functional; outline: as §1
[40] = system: IGROV-1; test: Antiproliferative activity against human IGROV-1 cells assessed as cell growth inhibition at 10 uM incubated for 48 hrs by sulforhodamine B assay relative to control; type: functional; outline: as §1
[41] = system: HCT-116; test: Antiproliferative activity against human HCT-116 cells assessed as cell growth inhibition at 10 uM incubated for 48 hrs by sulforhodamine B assay relative to control; type: functional; outline: as §2

For `CC(=O)c1ccc(-c2cn3ccnc3c(-c3ccc4ncn(C5CCCCC5)c4c3)n2)cc1`, the inhibition at 10 µM [1] was 1.19%, the inhibition at 10 µM [2] was 3.01% and the inhibition at 10 µM [3] was 24.8%. For the same compound, the inhibition at 10 µM [4] was 2.65%, the inhibition at 10 µM [5] was 9.2% and the inhibition at 10 µM [6] was 4.17%. For the same compound, the inhibition at 10 µM [7] was 9.6%, the inhibition at 10 µM [8] was 7.41% and the inhibition at 10 µM [9] was 11.7%. It also gave an inhibition at 10 µM [10] of 1.1%, an inhibition at 10 µM [11] of 7.65% and an inhibition at 10 µM [12] of 4.68%. The logD at 1.417 h [13] was 2.06, the inhibition at 10 µM [14] was 54.4% and the inhibition at 10 µM [15] was 20.8%. It also gave an inhibition at 10 µM [16] of 0.73%, an inhibition at 10 µM [17] of 2.82% and an inhibition at 10 µM [18] of 5.01%. For the same compound, the inhibition at 10 µM [19] was 4.32%, the inhibition at 10 µM [20] was 14.5% and the inhibition at 10 µM [21] was 6.34%. It also gave an inhibition at 10 µM [22] of 23.6%, an inhibition at 10 µM [23] of 6.33% and an inhibition at 10 µM [24] of 3.02%. The inhibition at 10 µM [25] was 3.43%, the inhibition at 10 µM [26] was 18.8% and the inhibition at 10 µM [27] was 18.5%. It also gave an inhibition at 10 µM [28] of 3.96%, an inhibition at 10 µM [29] of 25% and an inhibition at 10 µM [30] of 10.4%. For the same compound, the inhibition at 10 µM [31] was 23.1%, the inhibition at 10 µM [32] was 8.6% and the inhibition at 10 µM [33] was 0.58%. It also gave an inhibition at 10 µM [34] of 6.38%, an inhibition at 10 µM [35] of 17.9% and an inhibition at 10 µM [36] of 6%. The inhibition at 10 µM [37] was 7.12%, the inhibition at 10 µM [38] was 12% and the inhibition at 10 µM [39] was 14.3%. For the same compound, the inhibition at 10 µM [40] was 19.1% and the inhibition at 10 µM [41] was 15.8%.
